# Laboratory results as given in ChEMBL document CHEMBL4270638, “Sulfonyl-containing phenyl-pyrrolyl pentane analogues: Novel non-secosteroidal vitamin D receptor modulators with favorable physicochemical properties, pharmacokinetic properties and anti-tumor activity” (Eur J Med Chem, 2018).
# Tests used:
# [1] = tested on: BXPC-3; assay: Antiproliferative activity against human BxPC3 cells after 24 hrs by MTT assay; format: functional, cell-based; settings: BXPC-3, 24 h
# [2] = tested on: MCF7; assay: Antiproliferative activity against human MCF7 cells after 24 hrs by MTT assay; format: functional, cell-based; settings: MCF7, 24 h
# [3] = tested on: PC-3; assay: Antiproliferative activity against human PC3 cells after 24 hrs by MTT assay; format: functional, cell-based; settings: PC-3, 24 h
# [4] = Solubility of the compound in water at pH 7.4 by HPLC method; format: physicochemical
# Method in brief: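 Aqueous solubility measured at pH 7.4, with samples quantified by HPLC.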
# [5] = Half life in rat liver microsomes in presence of NADPH by HPLC method; format: ADME, microsome
# Method in brief: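 Compounds incubated with rat liver microsomes plus NADPH. Remaining compound quantified by HPLC at 0, 5, 10, 20, 30, 45, 60 and 90 min, and half-life calculated.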
# [6] = tested on: MCF7; assay: Cell cycle arrest in human MCF7 cells expressing scrambled siRNA assessed as accumulation at G0/G1 phase at 1 uM after 24 hrs by propidium iodide staining based flow cytometry (reference value: 49.28%); format: functional
# [7] = tested on: MCF7; assay: Cell cycle arrest in human MCF7 cells expressing scrambled siRNA assessed as accumulation at G2/M phase at 1 uM after 24 hrs by propidium iodide staining based flow cytometry (reference value: 19.6%); format: functional
# [8] = tested on: MCF7; assay: Cell cycle arrest in human MCF7 cells expressing scrambled siRNA assessed as accumulation at S phase at 1 uM after 24 hrs by propidium iodide staining based flow cytometry (reference value: 29.79%); format: functional
# [9] = tested on: MCF7; assay: Cell cycle arrest in human MCF7 cells expressing VDR siRNA assessed as accumulation at G0/G1 phase at 1 uM after 24 hrs by propidium iodide staining based flow cytometry (reference value: 49.17%); format: functional
# [10] = tested on: MCF7; assay: Cell cycle arrest in human MCF7 cells expressing VDR siRNA assessed as accumulation at G2/M phase at 1 uM after 24 hrs by propidium iodide staining based flow cytometry (reference value: 17.57%); format: functional
# [11] = tested on: MCF7; assay: Cell cycle arrest in human MCF7 cells expressing VDR siRNA assessed as accumulation at S phase at 1 uM after 24 hrs by propidium iodide staining based flow cytometry (reference value: 32%); format: functional
# [12] = tested on: MCF7; assay: Induction of apoptosis in human MCF7 cells expressing scrambled siRNA assessed as live cells at 1 uM after 24 hrs by Annexin-V-FITC/propidium iodide staining based flow cytometry (reference value: 97.93%); format: functional
# [13] = tested on: MCF7; assay: Induction of apoptosis in human MCF7 cells expressing scrambled siRNA assessed as early apoptotic cells at 1 uM after 24 hrs by Annexin-V-FITC/propidium iodide staining based flow cytometry (reference value: 0.93%); format: functional
# [14] = tested on: MCF7; assay: Induction of apoptosis in human MCF7 cells expressing scrambled siRNA assessed as late apoptotic cells at 1 uM after 24 hrs by Annexin-V-FITC/propidium iodide staining based flow cytometry (reference value: 0.98%); format: functional
# [15] = tested on: MCF7; assay: Induction of apoptosis in human MCF7 cells expressing scrambled siRNA assessed as necrotic cells at 1 uM after 24 hrs by Annexin-V-FITC/propidium iodide staining based flow cytometry (reference value: 0.16%); format: functional
# [16] = tested on: MCF7; assay: Induction of apoptosis in human MCF7 cells expressing VDR siRNA assessed as live cells at 1 uM after 24 hrs by Annexin-V-FITC/propidium iodide staining based flow cytometry (reference value: 98.35%); format: functional
# [17] = tested on: MCF7; assay: Induction of apoptosis in human MCF7 cells expressing VDR siRNA assessed as early apoptotic cells at 1 uM after 24 hrs by Annexin-V-FITC/propidium iodide staining based flow cytometry (reference value: 0.49%); format: functional
# [18] = tested on: MCF7; assay: Induction of apoptosis in human MCF7 cells expressing VDR siRNA assessed as late apoptotic cells at 1 uM after 24 hrs by Annexin-V-FITC/propidium iodide staining based flow cytometry (reference value: 1.01%); format: functional
# [19] = tested on: MCF7; assay: Induction of apoptosis in human MCF7 cells expressing VDR siRNA assessed as necrotic cells at 1 uM after 24 hrs by Annexin-V-FITC/propidium iodide staining based flow cytometry (reference value: 0.15%); format: functional
Structure (SMILES),IC50 [1],IC50 [2],IC50 [3],other results
CCn1c(C(=O)N[C@H](C)C(=O)OC)ccc1C(CC)(CC)c1ccc(OCS(=O)(=O)c2ccccc2)c(C)c1,> 50 µM,> 50 µM,> 50 µM,
CCN(CC)CCNC(=O)c1ccc(C(CC)(CC)c2ccc(OCS(=O)(=O)c3ccccc3)c(C)c2)n1CC,6.27 µM,4.68 µM,7.13 µM,solubility [4]: 117 µg/mL; half-life [5]: 62.4 min
CCn1c(C(=O)NCC(=O)O)ccc1C(CC)(CC)c1ccc(OCS(=O)(=O)c2ccccc2)c(C)c1,> 50 µM,33.1 µM,30.1 µM,
CCn1c(C(=O)NCCC(=O)O)ccc1C(CC)(CC)c1ccc(OCS(=O)(=O)c2ccccc2)c(C)c1,> 50 µM,> 50 µM,14.4 µM,
CCn1c(C(=O)N[C@H](CC(=O)O)C(=O)O)ccc1C(CC)(CC)c1ccc(OCS(=O)(=O)c2ccccc2)c(C)c1,> 50 µM,> 50 µM,> 50 µM,
CCN(CC)CCNC(=O)c1cc(C(CC)(CC)c2ccc(OCSC)c(C)c2)cn1CC,4.11 µM,4.64 µM,9.54 µM,Activity [6]: 55.62%; Activity [7]: 12.37%; Activity [8]: 30.52%; Activity [9]: 51.44%; Activity [10]: 16.92%; Activity [11]: 30.37%; Activity [12]: 95.2%; Activity [13]: 1.17%; Activity [14]: 3.24%; Activity [15]: 0.39%; Activity [16]: 96.68%; Activity [17]: 0.91%; Activity [18]: 1.91%; Activity [19]: 0.5%; solubility [4]: 198 µg/mL; half-life [5]: 48.1 min
CCn1c(C(=O)NCC(=O)OC)ccc1C(CC)(CC)c1ccc(OCS(=O)(=O)c2ccccc2)c(C)c1,20 µM,> 50 µM,> 50 µM,
CCn1c(C(=O)NC2(CO)CC2)ccc1C(CC)(CC)c1ccc(OCS(=O)(=O)c2ccccc2)c(C)c1,45.4 µM,28.8 µM,3.56 µM,
CCn1c(C(=O)N[C@H](CO)CCO)ccc1C(CC)(CC)c1ccc(OCS(=O)(=O)c2ccccc2)c(C)c1,15.9 µM,28.5 µM,12.1 µM,
CCn1c(C(=O)NCCN)ccc1C(CC)(CC)c1ccc(OCS(=O)(=O)c2ccccc2)c(C)c1,6.43 µM,6.47 µM,6.89 µM,solubility [4]: 65 µg/mL; half-life [5]: 34.9 min
CCn1c(C(=O)NC2(C(=O)O)CC2)ccc1C(CC)(CC)c1ccc(OCS(=O)(=O)c2ccccc2)c(C)c1,> 50 µM,41.2 µM,26.3 µM,
CCn1c(C(=O)N[C@@H](C)CO)ccc1C(CC)(CC)c1ccc(OCS(=O)(=O)c2ccccc2)c(C)c1,15.3 µM,10.8 µM,9.52 µM,solubility [4]: 35.7 µg/mL; half-life [5]: 43.8 min
CCn1c(C(=O)N[C@H](C(=O)O)C(C)C)ccc1C(CC)(CC)c1ccc(OCS(=O)(=O)c2ccccc2)c(C)c1,16.2 µM,24.5 µM,3.65 µM,
CCn1c(C(=O)NCCO)ccc1C(CC)(CC)c1ccc(OCS(=O)(=O)c2ccccc2)c(C)c1,19.9 µM,15.5 µM,17.7 µM,
CCn1c(C(=O)N[C@H](C)C(=O)O)ccc1C(CC)(CC)c1ccc(OCS(=O)(=O)c2ccccc2)c(C)c1,20.1 µM,> 50 µM,20.1 µM,
CCn1c(C(=O)N[C@@H](CC(=O)O)C(=O)O)ccc1C(CC)(CC)c1ccc(OCS(=O)(=O)c2ccccc2)c(C)c1,> 50 µM,> 50 µM,> 50 µM,
CCn1c(C(=O)NC(C)(C)CO)ccc1C(CC)(CC)c1ccc(OCS(=O)(=O)c2ccccc2)c(C)c1,18.3 µM,20.7 µM,9.85 µM,
CCN(CC)CCNC(=O)c1ccc(C(CC)(CC)c2ccc(OCS(C)(=O)=O)c(C)c2)n1CC,33.7 µM,14.7 µM,46.7 µM,
